# Measured values as given in ChEMBL document CHEMBL1255432, “Fast standardized therapeutic-efficacy assay for drug discovery against tuberculosis” (2010).
# Tests used:
# [1] = tested on: Mycobacterium tuberculosis; test: Antimycobacterial activity against Mycobacterium tuberculosis H37Rv infected in B6 mouse assessed as 2 log reduction in bacterial burden in lungs orally treated in water upto 8 days; type: functional; details: Lung, po, 192 h
# Procedure, shortened: (§1)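 Female B6 mice, 8–10 weeks old, infected intratracheally under 3% isoflurane with 10^5 CFU H37Rv in 50 μl PBS. Oral dosing once daily from day 1 to day 8 at a range of doses; lungs harvested day 9, homogenized and plated; colonies counted after 14 days. ED99 (2-log CFU/lung reduction versus untreated controls) fitted from individual log10 CFU/lung to a logistic equation; 5 mice/group; 95% CI.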
# [2] = tested on: Mycobacterium tuberculosis; test: Antimycobacterial activity against Mycobacterium tuberculosis H37Rv infected in B6 mouse assessed as lowest concentration to reduce bacterial burden in lungs to level of reduction achieved with higher doses orally treated in water upto 8 days; type: functional, Lung
# Procedure, shortened: (§2)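 B6 female mice given intratracheal H37Rv, 105 CFU/mouse in PBS, then oral once-daily treatment on days 1–8 across several doses. On day 9, lung homogenates were plated and CFU counted after 14 days. EDmax taken empirically as the lowest dose giving a lung CFU reduction statistically indistinguishable from higher doses; 5 mice/group.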
# [3] = tested on: Mycobacterium tuberculosis; test: Antimycobacterial activity against Mycobacterium tuberculosis H37Rv infected in B6 mouse assessed as 2 log reduction in bacterial burden in lungs orally treated in water-1% methylcellulose upto 8 days; type: functional; details: Lung, po, 192 h; procedure, shortened: as §1
# [4] = tested on: Mycobacterium tuberculosis; test: Antimycobacterial activity against Mycobacterium tuberculosis H37Rv infected in B6 mouse assessed as assessed as lowest concentration to reduce bacterial burden in lungs to level of reduction achieved with higher doses orally treated in water-1% methylcellulose upto 8 days; type: functional, Lung; procedure, shortened: as §2
# [5] = tested on: Mycobacterium tuberculosis; test: Antimycobacterial activity against Mycobacterium tuberculosis H37Rv infected in B6 mouse assessed as 2 log reduction in bacterial burden in lungs orally treated in water-20% encapsine upto 8 days; type: functional; details: Lung, po, 192 h; procedure, shortened: as §1
# [6] = tested on: Mycobacterium tuberculosis; test: Antimycobacterial activity against Mycobacterium tuberculosis H37Rv infected in B6 mouse assessed as assessed as lowest concentration to reduce bacterial burden in lungs to level of reduction achieved with higher doses orally treated in water-20% encapsine upto 8 days; type: functional, Lung; procedure, shortened: as §2
# [7] = tested on: Mycobacterium tuberculosis; test: Antimycobacterial activity against Mycobacterium tuberculosis H37Rv infected in B6 mouse assessed as 2 log reduction in bacterial burden in lungs orally treated in water-20% captisol upto 8 days; type: functional; details: Lung, po, 192 h; procedure, shortened: as §1
# [8] = tested on: Mycobacterium tuberculosis; test: Antimycobacterial activity against Mycobacterium tuberculosis H37Rv infected in B6 mouse assessed as assessed as lowest concentration to reduce bacterial burden in lungs to level of reduction achieved with higher doses orally treated in water-20% captisol upto 8 days; type: functional, Lung; procedure, shortened: as §2
Structure (SMILES),ED99 [3] [mg/kg],Emax [4],also measured
NNC(=O)c1ccncc1 [ISONIAZID],–,–,ED99 [1]: 0.95 mg/kg; Emax [2]: 25 mg/kg
CC(=O)NC[C@H]1CN(c2ccc(N3CCOCC3)c(F)c2)C(=O)O1 [LINEZOLID],28,>=300 mg kg-1,–
NC(=O)c1cnccn1 [PYRAZINAMIDE],362,>=1000 mg kg-1,–
CC[C@@H](CO)NCCN[C@@H](CC)CO [ETHAMBUTOL],21.6,300 mg/kg,–
CO[C@H]1/C=C/O[C@@]2(C)Oc3c(C)c(O)c4c(O)c(c(/C=N/N5CCN(C)CC5)c(O)c4c3C2=O)NC(=O)/C(C)=C\C=C\[C@H](C)[C@H](O)[C@@H](C)[C@@H](O)[C@@H](C)[C@H](OC(C)=O)[C@@H]1C [RIFAMPIN],–,–,ED99 [5]: 9.8 mg/kg; Emax [6]: 30 mg/kg
COc1c(N2C[C@@H]3CCCN[C@@H]3C2)c(F)cc2c(=O)c(C(=O)O)cn(C3CC3)c12 [MOXIFLOXACIN],–,–,ED99 [7]: 27.7 mg/kg; Emax [8]: 100 mg/kg
